Reference: ChEMBL document CHEMBL4038343, “Dual MET and SMO Negative Modulators Overcome Resistance to EGFR Inhibitors in Human Nonsmall Cell Lung Cancer” (J Med Chem, 2017)
Activity calls are given as the source filed them. The rule behind the calls is not given here.

What was measured:
[1] = system: Protein smoothened (Homo sapiens), Q99835 [V404M]; experiment: Displacement of [3H]-cyclopamine from SMO V404M mutant in gefitinib resistant human HCC827 cells at 10 uM by scintillation counting
Protein smoothened [2] = biological target: Protein smoothened (Homo sapiens, UniProt Q99835, V404M); experiment: Displacement of [3H]-cyclopamine from SMO V404M mutant in gefitinib resistant human HCC827 cells by scintillation counting
Protein smoothened (Homo sapiens, UniProt Q99835, V404M), sequence (Q99835 28-787 V404M limits assumed): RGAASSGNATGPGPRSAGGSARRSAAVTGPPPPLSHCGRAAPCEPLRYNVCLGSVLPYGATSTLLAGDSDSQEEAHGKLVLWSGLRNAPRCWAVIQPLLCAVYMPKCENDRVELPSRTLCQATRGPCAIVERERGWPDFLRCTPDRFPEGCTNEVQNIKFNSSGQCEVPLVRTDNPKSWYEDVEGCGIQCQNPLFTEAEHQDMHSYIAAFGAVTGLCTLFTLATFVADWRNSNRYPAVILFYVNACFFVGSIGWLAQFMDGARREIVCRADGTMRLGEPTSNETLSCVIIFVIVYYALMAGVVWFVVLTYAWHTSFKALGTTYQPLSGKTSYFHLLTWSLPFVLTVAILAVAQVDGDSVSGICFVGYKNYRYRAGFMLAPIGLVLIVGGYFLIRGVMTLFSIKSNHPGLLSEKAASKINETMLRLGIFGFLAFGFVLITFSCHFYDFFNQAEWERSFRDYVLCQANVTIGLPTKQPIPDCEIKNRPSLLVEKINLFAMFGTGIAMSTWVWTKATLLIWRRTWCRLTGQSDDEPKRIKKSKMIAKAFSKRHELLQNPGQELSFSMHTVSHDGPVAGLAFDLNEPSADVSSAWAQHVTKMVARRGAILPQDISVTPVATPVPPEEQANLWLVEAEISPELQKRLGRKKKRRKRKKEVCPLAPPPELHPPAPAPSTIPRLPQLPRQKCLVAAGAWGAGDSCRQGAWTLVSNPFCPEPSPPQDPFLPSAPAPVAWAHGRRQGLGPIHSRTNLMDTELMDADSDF

[3] = system: Protein smoothened (Homo sapiens), Q99835 [V404M]; experiment: Inhibition of SMO V404M mutant in gefitinib resistant human HCC827 cells assessed as decrease in GLI1 activity at 2 uM by GLI1 luciferase reporter assay relative to control
Procedure, shortened: (§1)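 HCC827-GR cells seeded serum-free, cotransfected at 50% confluence with GLI1-firefly luciferase reporter plus pRL-TK Renilla (Lipofectamine 2000, triplicate); after 8 h medium switched to compound, with or without 100 nM SAG; about 48 h post-transfection dual-luciferase read; firefly normalized to Renilla as fold over control; three independent experiments.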

[4] = system: Protein smoothened (Homo sapiens), Q99835 [V404M]; experiment: Inhibition of SMO V404M mutant in gefitinib resistant human HCC827 cells assessed as decrease in GLI1 activity at 60 uM by GLI1 luciferase reporter assay relative to control; procedure, shortened: as §1
[5] = system: Protein smoothened (Homo sapiens), Q99835 [V404M]; experiment: Inhibition of SMO V404M mutant in gefitinib resistant human HCC827 cells assessed as decrease in GLI1 activity at 2 to 60 uM in presence of SMO agonist SAG by GLI1 luciferase reporter assay; procedure, shortened: as §1
[6] = system: Protein smoothened (Homo sapiens), Q99835 [V404M]; experiment: Inhibition of SMO V404M mutant in gefitinib resistant human HCC827 cells assessed as decrease in GLI1 activity by GLI1 luciferase reporter assay; procedure, shortened: as §1
Protein smoothened [7] = biological target: Protein smoothened (Homo sapiens, UniProt Q99835); experiment: Displacement of [3H]-cyclopamine from human wild-type SMO receptor expressed in HEK293T cell membranes by liquid scintillation spectrometry; design: species or system HEK-293T
Protein smoothened (Homo sapiens, UniProt Q99835), sequence (Q99835 whole entry): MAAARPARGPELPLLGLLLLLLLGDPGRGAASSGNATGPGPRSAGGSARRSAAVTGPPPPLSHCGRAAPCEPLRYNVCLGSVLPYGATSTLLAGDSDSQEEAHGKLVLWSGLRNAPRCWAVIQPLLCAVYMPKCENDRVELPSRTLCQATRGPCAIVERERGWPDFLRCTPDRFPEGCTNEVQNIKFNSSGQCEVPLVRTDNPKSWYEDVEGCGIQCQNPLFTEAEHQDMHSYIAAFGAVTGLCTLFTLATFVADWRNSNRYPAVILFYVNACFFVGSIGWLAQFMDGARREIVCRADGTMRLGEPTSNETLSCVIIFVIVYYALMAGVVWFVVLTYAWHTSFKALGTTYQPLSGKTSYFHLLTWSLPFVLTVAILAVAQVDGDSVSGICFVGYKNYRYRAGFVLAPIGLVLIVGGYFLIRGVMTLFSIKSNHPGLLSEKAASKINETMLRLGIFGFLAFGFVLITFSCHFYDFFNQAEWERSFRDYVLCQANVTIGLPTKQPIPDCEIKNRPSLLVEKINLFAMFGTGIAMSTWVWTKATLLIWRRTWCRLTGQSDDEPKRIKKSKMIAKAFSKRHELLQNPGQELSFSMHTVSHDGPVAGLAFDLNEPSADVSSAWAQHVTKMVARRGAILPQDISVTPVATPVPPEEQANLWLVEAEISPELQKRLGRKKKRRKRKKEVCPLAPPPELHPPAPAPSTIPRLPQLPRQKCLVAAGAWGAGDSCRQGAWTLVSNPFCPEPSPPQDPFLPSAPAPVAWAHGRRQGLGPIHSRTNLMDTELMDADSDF

HCC827 [8] = experiment: Antiproliferative activity against gefitinib resistant EGFR-mutated human HCC827 cells after 72 hrs by MTT assay; type: functional, cell-based; conditions: for IC50: HCC827, 72 h
HCC827 [9] = experiment: Induction of apoptosis in gefitinib resistant human HCC827 cells at 0.01 to 1 uM after 72 hrs by annexin V-FITC-propidium iodide staining-based flow cytometry method relative to control; type: functional, cell-based
Procedure, shortened: (§2)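 HCC827-GR cells treated 72 h, trypsinized, resuspended at 1 × 10^6/mL in binding buffer, stained 30 min at RT in dark with annexin V-FITC and propidium iodide; FACSCalibur flow cytometry (488 nm excitation; 530 nm FITC, 670 nm PI); mean of three wells from a representative experiment.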

HCC827 [10] = experiment: Downregulation of SMO expression in gefitinib resistant human HCC827 cells at 0.1 to 0.5 uM after 72 hrs by Western blotting method; type: functional, cell-based
Procedure, shortened: (§3)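 HCC827-GR cells treated 72 h; lysates in RIPA or Tween-20 buffer, protein equalized by Bradford, Western blotting with antibodies to p-MAPK44/42 (Thr202/Tyr204), MAPK, p-AKT (Ser473), AKT, p-MET (Tyr1234/1235), MET, SMO, GLI1, α-tubulin; ECL detection; triplicate.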

HCC827 [11] = experiment: Effect on total MAPK levels in gefitinib resistant human HCC827 cells at 0.1 to 0.5 uM after 72 hrs by Western blotting method; type: ADME, cell-based; conditions: hcc827, 72 h; procedure, shortened: as §3
HCC827 [12] = experiment: Effect on total AKT levels in gefitinib resistant human HCC827 cells at 0.1 to 0.5 uM after 72 hrs by Western blotting method; type: ADME, cell-based; conditions: hcc827, 72 h; procedure, shortened: as §3
HCC827 [13] = experiment: Antitumor activity against gefitinib resistant human HCC827 cells xenografted in balb/c athymic nu/nu mouse assessed as decrease in tumor size at 20 mg/kg/day, po; type: functional, organism-based
Procedure, shortened: (§4)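 Female balb/c nu/nu mice, 4–6 weeks old, given 10^7 HCC827 cells s.c. in 1:1 Matrigel/medium; at 150 mm3 tumors, 3-weekly escalating oral gefitinib (18.7 to 150 mg/kg/day) over 4 months until resistance (>25% regrowth from maximal reduction); then randomized to oral test agent at fixed daily dose; tumor volume (π/6 × larger × smaller²) every other day.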

HCC827 [14] = experiment: Antitumor activity against gefitinib resistant human HCC827 cells xenografted in balb/c athymic nu/nu mouse assessed as decrease in tumor size at 20 mg/kg/day, po in presence of gefitinib; type: functional, organism-based
Procedure, shortened: (§5)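 HCC827 s.c. xenografts (10^7 cells in Matrigel) in female balb/c nu/nu mice made gefitinib-resistant by 3-weekly escalating oral gefitinib (18.7–150 mg/kg/day); gefitinib then continued at its last maximal dose with oral compound at fixed daily dose; tumor volume by calipers (π/6 × larger × smaller²) and body weight on alternate days.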

HCC827 [15] = experiment: Antitumor activity against gefitinib resistant human HCC827 cells xenografted in balb/c athymic nu/nu mouse assessed as decrease in tumor size at 20 mg/kg/day, po in presence of gefitinib
HCC827 [16] = experiment: Induction of apoptosis in gefitinib resistant human HCC827 cells at 0.1 uM after 72 hrs by annexin V-FITC-propidium iodide staining-based flow cytometry method relative to control; type: functional; procedure, shortened: as §2
HCC827 [17] = experiment: Induction of apoptosis in gefitinib resistant human HCC827 cells at 0.5 uM after 72 hrs by annexin V-FITC-propidium iodide staining-based flow cytometry method relative to control; type: functional; procedure, shortened: as §2
[18] = Plasma concentration in balb/c athymic nu/nu mouse at 20 mg/kg, po measured after 5 hrs; type: ADME, organism-based
HCC827 [19] = experiment: Antitumor activity against gefitinib resistant human HCC827 cells xenografted in balb/c athymic nu/nu mouse assessed as decrease in tumor size at 15 mg/kg/day, po; type: functional, organism-based; procedure, shortened: as §4
[20] = biological target: Hepatocyte growth factor receptor (Homo sapiens) (UniProt P08581); experiment: Inhibition of MET phosphorylation at Tyr1234/1235 in gefitinib resistant human HCC827 cells at 0.05 to 0.1 uM after 72 hrs by Western blotting method; procedure, shortened: as §3
Hepatocyte growth factor receptor (Homo sapiens), sequence (P08581 whole entry): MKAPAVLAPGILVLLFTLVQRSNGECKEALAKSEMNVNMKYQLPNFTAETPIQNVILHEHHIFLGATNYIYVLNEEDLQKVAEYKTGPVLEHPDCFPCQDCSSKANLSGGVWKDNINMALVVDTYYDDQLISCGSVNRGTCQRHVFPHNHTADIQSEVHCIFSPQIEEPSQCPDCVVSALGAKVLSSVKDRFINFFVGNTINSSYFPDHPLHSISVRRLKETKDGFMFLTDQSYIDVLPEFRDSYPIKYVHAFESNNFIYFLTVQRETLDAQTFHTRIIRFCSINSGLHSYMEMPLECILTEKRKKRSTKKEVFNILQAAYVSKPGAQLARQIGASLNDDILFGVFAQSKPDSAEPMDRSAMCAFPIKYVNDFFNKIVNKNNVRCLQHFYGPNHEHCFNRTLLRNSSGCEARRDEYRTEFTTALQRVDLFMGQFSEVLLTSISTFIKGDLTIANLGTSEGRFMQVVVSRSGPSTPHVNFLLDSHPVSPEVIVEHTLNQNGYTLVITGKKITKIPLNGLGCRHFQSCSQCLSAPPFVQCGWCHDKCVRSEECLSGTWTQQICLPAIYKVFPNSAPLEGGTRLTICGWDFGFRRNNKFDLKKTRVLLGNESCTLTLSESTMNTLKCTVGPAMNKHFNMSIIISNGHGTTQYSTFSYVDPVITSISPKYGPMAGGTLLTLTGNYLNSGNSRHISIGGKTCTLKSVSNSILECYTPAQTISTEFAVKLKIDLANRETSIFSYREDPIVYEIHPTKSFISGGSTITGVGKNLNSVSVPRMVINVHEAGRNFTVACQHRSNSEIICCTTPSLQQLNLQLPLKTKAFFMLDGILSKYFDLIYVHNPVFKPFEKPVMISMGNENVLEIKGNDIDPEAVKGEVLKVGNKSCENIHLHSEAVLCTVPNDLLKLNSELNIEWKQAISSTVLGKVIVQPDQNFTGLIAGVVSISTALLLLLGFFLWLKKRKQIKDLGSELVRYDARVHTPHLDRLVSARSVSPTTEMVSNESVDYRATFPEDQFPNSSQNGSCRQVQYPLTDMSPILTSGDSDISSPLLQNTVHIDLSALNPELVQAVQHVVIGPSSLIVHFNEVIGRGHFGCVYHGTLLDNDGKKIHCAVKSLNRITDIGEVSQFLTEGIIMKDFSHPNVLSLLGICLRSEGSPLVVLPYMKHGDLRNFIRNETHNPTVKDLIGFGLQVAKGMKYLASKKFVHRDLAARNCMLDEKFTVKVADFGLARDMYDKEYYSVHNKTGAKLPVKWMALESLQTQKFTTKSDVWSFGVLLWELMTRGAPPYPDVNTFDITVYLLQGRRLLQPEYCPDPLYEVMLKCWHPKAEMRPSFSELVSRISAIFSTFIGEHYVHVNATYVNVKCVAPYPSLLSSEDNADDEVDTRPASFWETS

HCC827 [21] = experiment: Downregulation of SMO expression in gefitinib resistant human HCC827 cells at 0.05 to 0.1 uM after 72 hrs by Western blotting method; type: functional, cell-based; procedure, shortened: as §3
HCC827 [22] = experiment: Effect on total MAPK levels in gefitinib resistant human HCC827 cells at 0.05 to 0.1 uM after 72 hrs by Western blotting method; type: ADME, cell-based; conditions: hcc827, 72 h; procedure, shortened: as §3
HCC827 [23] = experiment: Effect on total AKT levels in gefitinib resistant human HCC827 cells at 0.05 to 0.1 uM after 72 hrs by Western blotting method; type: ADME, cell-based; conditions: hcc827, 72 h; procedure, shortened: as §3
[24] = biological target: Hepatocyte growth factor receptor (Homo sapiens) (UniProt P08581); experiment: Inhibition of MET in gefitinib resistant human HCC827 cells assessed as decrease in MAPK44/42 phosphorylation at Thr202/Tyr204 at 0.05 to 0.1 uM after 72 hrs by Western blotting method; procedure, shortened: as §3
[25] = biological target: Hepatocyte growth factor receptor (Homo sapiens) (UniProt P08581); experiment: Inhibition of MET in gefitinib resistant human HCC827 cells assessed as decrease in AKT phosphorylation at Ser473 at 0.05 to 0.1 uM after 72 hrs by Western blotting method; procedure, shortened: as §3
Homo sapiens = species: Homo sapiens; experiment: Inhibition of MET/SMO V404M mutant in gefitinib resistant human HCC827 cells assessed as decrease in vimentin expression at 0.05 to 0.1 uM after 72 hrs by Western blotting method
HCC827 [26] = experiment: Antitumor activity against gefitinib resistant human HCC827 cells xenografted in balb/c athymic nu/nu mouse assessed as decrease in tumor size at 15 mg/kg/day, po in presence of gefitinib; type: functional, organism-based; procedure, shortened: as §5
HCC827 [27] = experiment: Antitumor activity against gefitinib resistant human HCC827 cells xenografted in balb/c athymic nu/nu mouse assessed as decrease in tumor size at 15 mg/kg/day, po in presence of gefitinib

Protein smoothened (Homo sapiens), Q99835 [V404M], sequence (Q99835 whole entry V404M): as the sequence (Q99835 whole entry) above, with V404M counted along it

CC(C)(O)CC(=O)NCCn1ccc2ncnc(Nc3ccc(Oc4cccc(C(F)(F)F)c4)c(Cl)c3)c21
inhibition [1]: inactive

Cc1cccc(C(=O)Nc2ccc(C(=O)NNC3C(=O)Nc4ccccc43)cc2)c1 (stereo not given)
inhibition [1]: inactive

Cc1ccc(F)c(NC(=O)Nc2ccc(-c3cccc4[nH]nc(N)c34)cc2)c1 [LINIFANIB]
Ki (Protein smoothened [2]): 87.6 nM | inhibition [3]: 25 to 50% | inhibition [4]: 10 to 100% | inhibition [5]: inactive | inhibition [6]: Dose-dependent effect

CSc1cccc(Nc2ncc3cc(-c4c(Cl)cccc4Cl)c(=O)n(C)c3n2)c1
Ki (Protein smoothened [2]): 46.2 nM | inhibition [3]: 25 to 50% | inhibition [4]: 10 to 100% | inhibition [5]: inactive | inhibition [6]: Dose-dependent effect

Cc1ccc(NC(=O)CN2C(=O)/C(=N/NC(=O)c3cc(Br)ccc3O)c3ccccc32)cc1
Ki (Protein smoothened [2]): 50.4 nM | inhibition [3]: 25 to 50% | inhibition [4]: 10 to 100% | inhibition [5]: inactive | inhibition [6]: Dose-dependent effect

CCN1CCN(c2ccc(Nc3cc(N(C)C(=O)Nc4c(Cl)c(OC)cc(OC)c4Cl)ncn3)cc2)CC1 [INFIGRATINIB]
Ki (Protein smoothened [2]): 46.5 nM | inhibition [3]: 25 to 50% | inhibition [4]: 10 to 100% | inhibition [5]: inactive | inhibition [6]: Dose-dependent effect

O=C(CCCCCC(=O)N/N=C/c1cc2c(cc1[N+](=O)[O-])OCO2)N/N=C/c1cc2c(cc1[N+](=O)[O-])OCO2
inhibition [1]: inactive

COc1cc2ncnc(Oc3cccc(NC(=O)Nc4cc(C(C)(C)C(F)(F)F)on4)c3)c2cc1OC [CEP-32496]
Ki (Protein smoothened [2]): 188 nM | inhibition [3]: 25 to 50% | inhibition [4]: 10 to 100% | inhibition [5]: inactive | inhibition [6]: Dose-dependent effect

COc1cc2c(Oc3ccc(NC(=O)C4(C(=O)Nc5ccc(F)cc5)CC4)cc3F)ccnc2cc1OCCCN1CCOCC1 [FORETINIB]
Ki (Protein smoothened [7]): 59.7 nM | Ki (Protein smoothened [2]): 66.8 nM | Activity (HCC827 [8]): Dose-dependent effect | IC50 (HCC827 [8]): 500 nM | inhibition [3]: 25 to 50% | inhibition [4]: 10 to 100% | inhibition [5]: inactive | inhibition [6]: Dose-dependent effect | Activity (HCC827 [9]): Active | Activity (HCC827 [10]): Active | Activity (HCC827 [11]): Non-Toxic | Activity (HCC827 [12]): Non-Toxic | Activity (HCC827 [13]): Active | Activity (HCC827 [14]): Active | Activity (HCC827 [15]): Active

CCOc1ccn(-c2ccc(F)cc2)c(=O)c1C(=O)Nc1ccc(Oc2ccnc(N)c2Cl)c(F)c1
inhibition [1]: inactive

Cn1cnc(-c2cc3nccc(Oc4ccc(NC(=S)NC(=O)Cc5ccccc5)cc4F)c3s2)c1
Ki (Protein smoothened [7]): 41.7 nM | Ki (Protein smoothened [2]): 53.1 nM | Activity (HCC827 [8]): Dose-dependent effect | IC50 (HCC827 [8]): 80 nM | Activity (HCC827 [16]): 62% | Activity (HCC827 [17]): 84% | inhibition [3]: 25 to 50% | inhibition [4]: 10 to 100% | inhibition [5]: inactive | concentration at 5 h [18]: 800 nM | Activity (HCC827 [19]): Active | inhibition [20]: Active | Activity (HCC827 [21]): Active | inhibition [6]: Dose-dependent effect | Activity (HCC827 [22]): Non-Toxic | Activity (HCC827 [23]): Non-Toxic | inhibition [24]: Active | inhibition [25]: Active | inhibition (Homo sapiens): Active | Activity (HCC827 [26]): Active | Activity (HCC827 [27]): Active

O=C(NNC(=O)c1ccc([N+](=O)[O-])cc1)C(=O)c1c[nH]c2ccccc12
Ki (Protein smoothened [2]): 168 nM | inhibition [3]: 25 to 50% | inhibition [4]: 10 to 100% | inhibition [5]: inactive | inhibition [6]: Dose-dependent effect
